In ChEMBL document CHEMBL4673384, “Studying Histone Deacetylase Inhibition and Apoptosis Induction of Psammaplin A Monomers with Modified Thiol Group” (ACS Med Chem Lett, 2021):
The source made the active and inactive calls. The rule behind the calls is not given here.

Assays:
HL-60 [1] = assay: Induction of apoptosis in human HL-60 cells assessed as viable cells at 8 uM incubated for 24 hrs by propidium iodide and annexin-V FITC staining based FACS analysis (reference value: 92.05 %); assay type: functional; details: read-out: Activity
HL-60 [2] = assay: Induction of apoptosis in human HL-60 cells assessed as early apoptotic cells at 8 uM incubated for 24 hrs by propidium iodide and annexin-V FITC staining based FACS analysis (reference value: 2.9 %); assay type: functional
HL-60 [3] = assay: Induction of apoptosis in human HL-60 cells assessed as necrotic cells at 8 uM incubated for 24 hrs by propidium iodide and annexin-V FITC staining based FACS analysis (reference value: 0.5 %); assay type: functional
[4] = Antitumor activity against mouse LL/2 cells inoculated in C57BL/6J mouse assessed as tumor growth inhibition at 100 mg/kg, ip administered for 12 days; assay type: functional, Lewis lung carcinoma; set-up: scale not given: the % may be the effect or the level left; details: time 12 day
HL-60 [5] = assay: Induction of apoptosis in human HL-60 cells assessed as early apoptotic cells at 1 uM incubated for 24 hrs by propidium iodide and annexin-V FITC staining based FACS analysis (reference value: 2.9 %); assay type: functional
HL-60 [6] = assay: Induction of apoptosis in human HL-60 cells assessed as late apoptotic cells at 1 uM incubated for 24 hrs by propidium iodide and annexin-V FITC staining based FACS analysis (reference value: 4.2 %); assay type: functional
HL-60 [7] = assay: Induction of apoptosis in human HL-60 cells assessed as viable cells at 1 uM incubated for 24 hrs by propidium iodide and annexin-V FITC staining based FACS analysis (reference value: 92.5 %); assay type: functional; details: read-out: Activity
[8] = biological target: T1, Protein deacetylase HDAC6 (Homo sapiens) (UniProt Q9UBN7); assay: Inhibition of HDAC6 in human HL-60 cells assessed as increase in acetylated alpha tubulin level at 0.5 uM after 24 hrs by Western blot analysis; assay type: cell-based
T1 sequence (whole entry): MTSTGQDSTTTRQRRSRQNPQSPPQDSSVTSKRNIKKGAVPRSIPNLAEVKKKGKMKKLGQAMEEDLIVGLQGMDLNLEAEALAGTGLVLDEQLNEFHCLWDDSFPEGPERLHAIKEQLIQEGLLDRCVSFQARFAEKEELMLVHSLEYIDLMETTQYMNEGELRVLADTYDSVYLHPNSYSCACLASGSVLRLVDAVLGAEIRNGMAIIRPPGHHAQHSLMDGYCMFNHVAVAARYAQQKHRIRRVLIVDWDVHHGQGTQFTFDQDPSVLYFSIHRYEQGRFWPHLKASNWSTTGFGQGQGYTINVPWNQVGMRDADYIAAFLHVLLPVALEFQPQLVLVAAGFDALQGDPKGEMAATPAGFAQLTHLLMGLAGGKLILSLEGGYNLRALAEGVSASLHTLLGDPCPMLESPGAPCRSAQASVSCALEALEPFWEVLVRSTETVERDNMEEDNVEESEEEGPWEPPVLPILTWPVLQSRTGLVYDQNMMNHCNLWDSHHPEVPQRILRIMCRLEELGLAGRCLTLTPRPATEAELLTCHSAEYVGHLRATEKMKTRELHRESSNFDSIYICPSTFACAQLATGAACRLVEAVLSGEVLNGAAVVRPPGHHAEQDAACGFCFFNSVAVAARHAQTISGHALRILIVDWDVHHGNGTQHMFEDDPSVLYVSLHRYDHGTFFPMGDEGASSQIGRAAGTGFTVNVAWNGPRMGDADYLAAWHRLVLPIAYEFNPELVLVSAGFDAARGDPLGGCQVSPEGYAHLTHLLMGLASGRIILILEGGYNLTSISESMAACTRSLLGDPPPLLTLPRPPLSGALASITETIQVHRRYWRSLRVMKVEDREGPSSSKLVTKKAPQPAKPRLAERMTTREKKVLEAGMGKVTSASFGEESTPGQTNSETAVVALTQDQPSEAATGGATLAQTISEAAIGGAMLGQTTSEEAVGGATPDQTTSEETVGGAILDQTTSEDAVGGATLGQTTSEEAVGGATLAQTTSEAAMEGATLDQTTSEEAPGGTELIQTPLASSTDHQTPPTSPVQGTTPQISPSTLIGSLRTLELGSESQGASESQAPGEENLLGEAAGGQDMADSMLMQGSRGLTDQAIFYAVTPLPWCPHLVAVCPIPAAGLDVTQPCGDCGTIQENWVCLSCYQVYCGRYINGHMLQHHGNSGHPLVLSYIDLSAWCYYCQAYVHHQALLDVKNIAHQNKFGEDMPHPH
How it was run: (§1)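 Compound given to HL-60 cells for 24 h at the stated concentrations, then lysed. Acetyl-histone H3 and acetyl-α-tubulin levels were read by Western blot, with total H3, α-tubulin or β-actin as references.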

Histone deacetylase 1 = Histone deacetylase 1 (Homo sapiens, UniProt Q13547); assay: Inhibition of HDAC1 in human HL-60 cells assessed as increase in Ac-H3 level at 0.5 to 2 uM incubated for 24 hrs by Western blot analysis; assay type: cell-based; details: dose 0.5-2 µM; how it was run: as §1
Chain of Histone deacetylase 1 (Q13547 whole entry): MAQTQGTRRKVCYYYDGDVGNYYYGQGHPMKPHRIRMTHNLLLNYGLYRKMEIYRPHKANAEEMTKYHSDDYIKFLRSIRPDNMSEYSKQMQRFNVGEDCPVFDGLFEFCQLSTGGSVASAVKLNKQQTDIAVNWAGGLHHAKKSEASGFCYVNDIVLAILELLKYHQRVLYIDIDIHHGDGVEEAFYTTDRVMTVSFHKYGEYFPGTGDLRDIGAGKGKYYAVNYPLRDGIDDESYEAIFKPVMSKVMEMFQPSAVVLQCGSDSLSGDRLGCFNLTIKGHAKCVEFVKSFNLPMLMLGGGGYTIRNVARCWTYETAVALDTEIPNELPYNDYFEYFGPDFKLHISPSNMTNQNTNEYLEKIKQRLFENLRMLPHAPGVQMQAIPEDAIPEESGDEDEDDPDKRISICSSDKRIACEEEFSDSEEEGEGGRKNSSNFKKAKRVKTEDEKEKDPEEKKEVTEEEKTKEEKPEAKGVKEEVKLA

[9] = biological target: Histone deacetylase 3 (Homo sapiens) (UniProt O15379); assay: Inhibition of HDAC3 in human HL-60 cells assessed as increase in Ac-H3 level at 0.5 to 2 uM incubated for 24 hrs by Western blot analysis; assay type: cell-based; details: dose 0.5-2 µM; how it was run: as §1
Chain of Histone deacetylase 3 (Homo sapiens) (O15379 whole entry): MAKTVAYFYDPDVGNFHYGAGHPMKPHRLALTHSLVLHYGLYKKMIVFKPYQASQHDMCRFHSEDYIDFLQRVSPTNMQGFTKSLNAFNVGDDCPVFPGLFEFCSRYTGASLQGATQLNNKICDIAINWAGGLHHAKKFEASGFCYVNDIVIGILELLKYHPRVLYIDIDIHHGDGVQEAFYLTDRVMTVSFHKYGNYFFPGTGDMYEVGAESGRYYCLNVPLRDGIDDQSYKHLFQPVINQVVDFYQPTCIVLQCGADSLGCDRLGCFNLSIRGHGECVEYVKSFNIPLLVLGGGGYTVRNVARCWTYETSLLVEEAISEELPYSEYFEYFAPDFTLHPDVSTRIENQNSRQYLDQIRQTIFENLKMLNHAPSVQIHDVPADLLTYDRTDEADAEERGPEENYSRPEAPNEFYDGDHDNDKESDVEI

HL-60 [10] = assay: Induction of apoptosis in human HL-60 cells assessed as cleavage of caspase-9 at 0.5 to 2 uM after 24 hrs Western blot analysis; assay type: functional, cell-based; details: dose 0.5-2 µM
How it was run: (§2)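 HL-60 cells were treated for 24 h at the indicated concentrations, then analysed by Western blot. Blots were probed for cleavage of PARP and caspase-3, -8 and -9. Ac-H3, Ac-α-tubulin and β-actin were also detected, with β-actin as the loading reference.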

HL-60 [11] = assay: Induction of apoptosis in human HL-60 cells assessed as necrotic cells at 1 uM incubated for 24 hrs by propidium iodide and annexin-V FITC staining based FACS analysis (reference value: 0.3 %); assay type: functional
HL-60 [12] = assay: Induction of apoptosis in human HL-60 cells assessed as late apoptotic cells at 2 uM incubated for 24 hrs by propidium iodide and annexin-V FITC staining based FACS analysis (reference value: 4.8 %); assay type: functional
HL-60 [13] = assay: Induction of apoptosis in human HL-60 cells assessed as necrotic cells at 2 uM incubated for 24 hrs by propidium iodide and annexin-V FITC staining based FACS analysis (reference value: 0.3 %); assay type: functional
HL-60 [14] = assay: Induction of apoptosis in human HL-60 cells assessed as early apoptotic cells at 0.5 uM incubated for 24 hrs by propidium iodide and annexin-V FITC staining based FACS analysis (reference value: 2.8 %); assay type: functional
HL-60 [15] = assay: Induction of apoptosis in human HL-60 cells assessed as cleavage of caspase-8 at 0.5 to 2 uM after 24 hrs Western blot analysis; assay type: functional, cell-based; details: dose 0.5-2 µM; how it was run: as §2
HL-60 [16] = assay: Induction of apoptosis in human HL-60 cells assessed as early apoptotic cells at 2 uM incubated for 24 hrs by propidium iodide and annexin-V FITC staining based FACS analysis (reference value: 2.8 %); assay type: functional
Histone deacetylase 2 = Histone deacetylase 2 (Homo sapiens, UniProt Q92769); assay: Inhibition of HDAC2 in human HL-60 cells assessed as increase in Ac-H3 level at 0.5 to 2 uM incubated for 24 hrs by Western blot analysis; assay type: cell-based; details: dose 0.5-2 µM; how it was run: as §1
Chain of Histone deacetylase 2 (Q92769 whole entry): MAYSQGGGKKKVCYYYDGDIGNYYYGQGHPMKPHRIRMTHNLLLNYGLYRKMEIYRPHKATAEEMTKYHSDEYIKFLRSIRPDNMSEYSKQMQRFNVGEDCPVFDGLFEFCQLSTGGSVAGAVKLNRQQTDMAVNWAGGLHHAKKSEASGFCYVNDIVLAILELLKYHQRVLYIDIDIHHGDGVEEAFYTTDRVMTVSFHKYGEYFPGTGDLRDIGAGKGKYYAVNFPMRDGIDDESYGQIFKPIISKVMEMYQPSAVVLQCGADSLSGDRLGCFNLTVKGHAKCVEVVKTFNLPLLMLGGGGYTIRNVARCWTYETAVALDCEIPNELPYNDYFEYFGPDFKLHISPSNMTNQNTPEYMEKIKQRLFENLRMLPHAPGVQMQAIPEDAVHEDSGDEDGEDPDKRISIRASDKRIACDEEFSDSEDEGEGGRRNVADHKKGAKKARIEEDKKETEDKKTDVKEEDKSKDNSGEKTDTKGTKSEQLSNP

`O=C(NCCS)/C(Cc1ccc(O)c(Br)c1)=N/O` showed a viability at 8 µM (HL-60 [1]) of 68.3%, an Activity (HL-60 [2]) of 3.3% and an Activity (HL-60 [3]) of 3.3%. For the same compound, the Activity [4] was 62%.
`O=C(NCCSSCCNC(=O)/C(Cc1ccc(O)c(Br)c1)=N/O)/C(Cc1ccc(O)c(Br)c1)=N/O` [PSAMMAPLIN A] gave an Activity (HL-60 [5]) of 2.6%, an Activity (HL-60 [6]) of 7.8% and a viability at 1 µM (HL-60 [7]) of 88.8%.
With `O=C(CCNC(=O)/C(Cc1ccc(O)c(Br)c1)=N/O)NO` the inhibition [8] was “Active”, the inhibition (Histone deacetylase 1) was “Active” and the inhibition [9] was “Active”. For the same compound, the Activity (HL-60 [10]) was “Active”, the Activity (HL-60 [11]) was 0.5% and the Activity (HL-60 [12]) was 21.9%. For the same compound, the Activity (HL-60 [13]) was 0.8%, the Activity (HL-60 [14]) was 1.9% and the Activity (HL-60 [15]) was “Active”. The Activity (HL-60 [16]) was 7.3% and the inhibition (Histone deacetylase 2) was “Active”.
